Values after ≈ are worked out from the molar mass of the structure shown.
Key:
Enterococcus faecalis [1] = experiment: Minimum inhibitory concentration against cell wall biosynthesis of vancomycin susceptible (ATCC) Enterococcus faecalis GC 4555; type: functional
Outline: (§1)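 Broth microdilution per NCCLS M7-A3. Mueller–Hinton broth for staphylococci and enterococci, 2-fold serial dilutions of agent. Final inoculum 1–5 × 10^5 CFU/mL.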

Escherichia coli [2] = experiment: Minimum inhibitory concentration against cell wall biosynthesis of Escherichia coli GC 4560; type: functional
Streptococcus pneumoniae [3] = experiment: Minimum inhibitory concentration against cell wall biosynthesis of penicillin resistant Streptococcus pneumoniae GC 1894 (PRSP); type: functional
Outline: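 Broth microdilution per NCCLS M7-A3, using Mueller–Hinton broth supplemented with 5% sheep blood. Agents tested as 2-fold serial dilutions, with a final inoculum of 1–5 × 10^5 CFU/mL.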

Escherichia coli [4] = experiment: Minimum inhibitory concentration against cell wall biosynthesis of Escherichia coli GC 4559; type: functional; outline: as §1
Staphylococcus aureus [5] = experiment: Minimum inhibitory concentration against cell wall biosynthesis of methicillin susceptible Staphylococcus aureus GC 4543; type: functional
Outline: (§2)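 Broth microdilution per NCCLS M7-A3 in Mueller–Hinton broth, aerobic. Agents tested as 2-fold serial dilutions, with a final inoculum of 1–5 × 10^5 CFU/mL. Plates incubated 18–22 h at 35 °C in ambient air. MIC read as the endpoint.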

Enterococcus faecalis [6] = experiment: Minimum inhibitory concentration against cell wall biosynthesis of vancomycin resistant Enterococcus faecalis GC 2242 (VRE); type: functional; outline: as §2
Staphylococcus aureus [7] = experiment: Minimum inhibitory concentration against cell wall biosynthesis of methicillin resistant Staphylococcus aureus GC 1131; type: functional; outline: as §2
[8] = Minimum inhibitory concentration against cell wall biosynthesis of methicillin-susceptible Coagulase negative staphylococcus GC 646 (MSCNS); type: functional; outline: as §1
Streptococcus pneumoniae [9] = experiment: Minimum inhibitory concentration against cell wall biosynthesis of penicillin resistant Streptococcus pneumoniae GC 1894 (PRSP) in the presence of 4% bovine serum albumin; type: functional
[10] = target: T1, UDP-N-acetylenolpyruvoylglucosamine reductase (Escherichia coli K-12, UniProt P08373); experiment: Inhibitory concentration against MurB enzyme in Escherichia coli
T1 sequence (P08373 whole entry): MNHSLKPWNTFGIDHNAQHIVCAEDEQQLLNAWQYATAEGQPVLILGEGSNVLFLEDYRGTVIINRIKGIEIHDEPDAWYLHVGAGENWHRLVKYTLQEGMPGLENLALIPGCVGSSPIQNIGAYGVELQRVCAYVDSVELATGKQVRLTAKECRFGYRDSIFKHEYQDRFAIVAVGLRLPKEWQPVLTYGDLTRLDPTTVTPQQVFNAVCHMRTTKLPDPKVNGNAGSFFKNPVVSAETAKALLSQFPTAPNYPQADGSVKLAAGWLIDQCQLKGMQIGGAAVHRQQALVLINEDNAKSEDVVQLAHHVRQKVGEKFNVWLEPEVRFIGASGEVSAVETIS
Outline: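 Enzyme (20 nM) preincubated 20 min with inhibitor, then substrates added to final 50 µM EP-UNAG and 100 µM NADPH. Activity followed spectrophotometrically. At least six inhibitor concentrations between 1.5 and 50 µM per compound. IC50 from sigmoid Hill curve fit (0–100).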

[11] = target: UDP-N-acetylglucosamine 1-carboxyvinyltransferase (Escherichia coli K-12, UniProt P0A749); experiment: Inhibitory concentration against MurA enzyme in Escherichia coli
UDP-N-acetylglucosamine 1-carboxyvinyltransferase, sequence (P0A749 whole entry): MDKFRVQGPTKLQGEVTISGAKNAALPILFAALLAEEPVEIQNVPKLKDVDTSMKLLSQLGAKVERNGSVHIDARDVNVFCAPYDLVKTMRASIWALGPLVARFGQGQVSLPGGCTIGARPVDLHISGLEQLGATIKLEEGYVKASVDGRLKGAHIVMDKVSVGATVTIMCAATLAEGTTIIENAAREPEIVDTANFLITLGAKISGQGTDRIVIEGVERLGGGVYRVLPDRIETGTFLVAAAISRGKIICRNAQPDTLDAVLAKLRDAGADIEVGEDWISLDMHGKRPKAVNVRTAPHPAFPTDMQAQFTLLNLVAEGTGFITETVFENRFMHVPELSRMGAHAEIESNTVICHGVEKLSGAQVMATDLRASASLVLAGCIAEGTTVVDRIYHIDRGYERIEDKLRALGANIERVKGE
Outline: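 Enzyme preincubated with inhibitor 10 min at 37 °C before substrates were added. Reaction ran 30 min at 37 °C and was stopped with malachite green reagent (0.03% malachite green, 1.4% ammonium molybdate, 1.3 N HCl) for phosphate read-out.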

SMILES | MIC (Enterococcus faecalis [1]) | MIC (Escherichia coli [2]) | MIC (Streptococcus pneumoniae [3]) | MIC (Escherichia coli [4]) | MIC (Staphylococcus aureus [5]) | MIC (Enterococcus faecalis [6]) | MIC (Staphylococcus aureus [7]) | MIC [8] | MIC (Streptococcus pneumoniae [9]) | IC50 [10] | IC50 [11]
CCC(CC)CC1C(=O)N(c2ccc(Cl)cc2)N(c2ccc(Cl)cc2)C1=O | 200 µM (≈ 81.1 µg/mL) | 200 µM (≈ 81.1 µg/mL) | 25 µM (≈ 10.1 µg/mL) | > 200 µM | 100 µM (≈ 40.5 µg/mL) | 100 µM (≈ 40.5 µg/mL) | 100 µM (≈ 40.5 µg/mL) | 200 µM (≈ 81.1 µg/mL) | > 200 µM | 50 µM | > 50 µM
CC1(CCOCc2ccccc2)C(=O)N(c2ccc(Cl)cc2)N(c2ccc(Cl)cc2)C1=O | > 200 µM | > 200 µM | 100 µM (≈ 46.9 µg/mL) | > 200 µM | > 200 µM | – | 200 µM (≈ 93.9 µg/mL) | > 200 µM | > 200 µM | 20 µM | > 50 µM
O=C1C(Cc2cc(C(F)(F)F)cc(C(F)(F)F)c2)C(=O)N(c2ccc(Cl)cc2)N1c1ccc(Cl)cc1 | 50 µM (≈ 27.4 µg/mL) | > 200 µM | 6.25 µM (≈ 3.42 µg/mL) | 50 µM (≈ 27.4 µg/mL) | 25 µM (≈ 13.7 µg/mL) | 25 µM (≈ 13.7 µg/mL) | 25 µM (≈ 13.7 µg/mL) | 50 µM (≈ 27.4 µg/mL) | > 200 µM | 12 µM | > 50 µM
CCN(CC)CCC1C(=O)N(c2ccc(Cl)cc2)N(c2ccc(Cl)cc2)C1=O | 200 µM (≈ 84.1 µg/mL) | > 200 µM | 100 µM (≈ 42 µg/mL) | > 200 µM | > 200 µM | 200 µM (≈ 84.1 µg/mL) | 100 µM (≈ 42 µg/mL) | 200 µM (≈ 84.1 µg/mL) | > 200 µM | > 50 µM | > 50 µM
O=C1C(CCc2ccccc2)C(=O)N(c2ccc(Cl)cc2)N1c1ccc(Cl)cc1 | > 200 µM | 200 µM (≈ 85.1 µg/mL) | 50 µM (≈ 21.3 µg/mL) | > 200 µM | 200 µM (≈ 85.1 µg/mL) | 200 µM (≈ 85.1 µg/mL) | 200 µM (≈ 85.1 µg/mL) | 200 µM (≈ 85.1 µg/mL) | > 200 µM | 35 µM | > 50 µM
O=C1C(Cc2cccc(C(F)(F)F)c2)C(=O)N(c2ccc(Cl)cc2)N1c1ccc(Cl)cc1 | > 200 µM | > 200 µM | 50 µM (≈ 24 µg/mL) | > 200 µM | > 200 µM | – | – | > 200 µM | > 200 µM | 18 µM | > 50 µM
O=C1C(Cc2ccccc2)C(=O)N(c2ccc(Cl)cc2)N1c1ccc(Cl)cc1 | > 200 µM | > 200 µM | 200 µM (≈ 82.3 µg/mL) | > 200 µM | 200 µM (≈ 82.3 µg/mL) | – | 200 µM (≈ 82.3 µg/mL) | > 200 µM | > 200 µM | > 50 µM | > 50 µM
O=C1C(CCCc2ccccc2)C(=O)N(c2ccc(Cl)cc2)N1c1ccc(Cl)cc1 | > 200 µM | 200 µM (≈ 87.9 µg/mL) | 25 µM (≈ 11 µg/mL) | > 200 µM | 200 µM (≈ 87.9 µg/mL) | 200 µM (≈ 87.9 µg/mL) | 200 µM (≈ 87.9 µg/mL) | > 200 µM | > 200 µM | 10 µM | 44.3 µM
COc1cccc(CC2C(=O)N(c3ccc(Cl)cc3)N(c3ccc(Cl)cc3)C2=O)c1 | > 200 µM | > 200 µM | 200 µM (≈ 88.3 µg/mL) | > 200 µM | > 200 µM | – | – | 200 µM (≈ 88.3 µg/mL) | > 200 µM | 50 µM | > 50 µM
CCCCCCCC1C(=O)N(c2ccc(Cl)cc2)N(c2ccc(Cl)cc2)C1=O | 200 µM (≈ 83.9 µg/mL) | > 200 µM | 6.25 µM (≈ 2.62 µg/mL) | > 200 µM | 100 µM (≈ 41.9 µg/mL) | 100 µM (≈ 41.9 µg/mL) | 100 µM (≈ 41.9 µg/mL) | 200 µM (≈ 83.9 µg/mL) | > 200 µM | 42 µM | > 50 µM

From ChEMBL document CHEMBL1145247, “4-Alkyl and 4,4'-dialkyl 1,2-bis(4-chlorophenyl)pyrazolidine-3,5-dione derivatives as new inhibitors of bacterial cell wall biosynthesis” (Bioorg Med Chem Lett, 2005)
